From ChEMBL document CHEMBL3797186, “Single Residue Substitutions That Confer Voltage-Gated Sodium Ion Channel Subtype Selectivity in the NaV1.7 Inhibitory Peptide GpTx-1” (J Med Chem, 2016) come the findings set out here.

Molecules are shown by their SMILES. pIC50: −log10 of the molar value. Positions of bridges follow the written chain, without caps; N, C: chain ends. Non-standard residues stand in square brackets, D forms with d. Residues, ends and D or L forms follow the SMILES beside them. 1Nal = N[C@@H](Cc1cccc2ccccc12)C(=O)O Bounds are passed on as bounds.

For orientation: pIC50 means the IC50 on a negative log10 scale, so that one unit is a factor of ten.

Assay [1] deals with Sodium channel protein type 5 subunit alpha (Homo sapiens, UniProt Q14524). Kind of assay: Inhibition of human Nav1.5 expressed in HEK293 cells assessed as inward peak current by ion-works quattro patch clamp electrophysiology method. It is filed as cell-based. In a few lines:
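Stable HEK293 line expressing human NaV1.5, recorded by population patch clamp on the IonWorks Quattro.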
(In general: In patch-clamp work, channel activity is measured electrically.)

Assay [2] has as its target Sodium channel protein type 9 subunit alpha (Homo sapiens, UniProt Q15858). Kind of assay: Inhibition of human Nav1.7 expressed in HEK293 cells assessed as inward peak current by ion-works quattro patch clamp electrophysiology method. It is filed as cell-based.

Sodium channel protein type 5 subunit alpha, sequence (Q14524 whole entry): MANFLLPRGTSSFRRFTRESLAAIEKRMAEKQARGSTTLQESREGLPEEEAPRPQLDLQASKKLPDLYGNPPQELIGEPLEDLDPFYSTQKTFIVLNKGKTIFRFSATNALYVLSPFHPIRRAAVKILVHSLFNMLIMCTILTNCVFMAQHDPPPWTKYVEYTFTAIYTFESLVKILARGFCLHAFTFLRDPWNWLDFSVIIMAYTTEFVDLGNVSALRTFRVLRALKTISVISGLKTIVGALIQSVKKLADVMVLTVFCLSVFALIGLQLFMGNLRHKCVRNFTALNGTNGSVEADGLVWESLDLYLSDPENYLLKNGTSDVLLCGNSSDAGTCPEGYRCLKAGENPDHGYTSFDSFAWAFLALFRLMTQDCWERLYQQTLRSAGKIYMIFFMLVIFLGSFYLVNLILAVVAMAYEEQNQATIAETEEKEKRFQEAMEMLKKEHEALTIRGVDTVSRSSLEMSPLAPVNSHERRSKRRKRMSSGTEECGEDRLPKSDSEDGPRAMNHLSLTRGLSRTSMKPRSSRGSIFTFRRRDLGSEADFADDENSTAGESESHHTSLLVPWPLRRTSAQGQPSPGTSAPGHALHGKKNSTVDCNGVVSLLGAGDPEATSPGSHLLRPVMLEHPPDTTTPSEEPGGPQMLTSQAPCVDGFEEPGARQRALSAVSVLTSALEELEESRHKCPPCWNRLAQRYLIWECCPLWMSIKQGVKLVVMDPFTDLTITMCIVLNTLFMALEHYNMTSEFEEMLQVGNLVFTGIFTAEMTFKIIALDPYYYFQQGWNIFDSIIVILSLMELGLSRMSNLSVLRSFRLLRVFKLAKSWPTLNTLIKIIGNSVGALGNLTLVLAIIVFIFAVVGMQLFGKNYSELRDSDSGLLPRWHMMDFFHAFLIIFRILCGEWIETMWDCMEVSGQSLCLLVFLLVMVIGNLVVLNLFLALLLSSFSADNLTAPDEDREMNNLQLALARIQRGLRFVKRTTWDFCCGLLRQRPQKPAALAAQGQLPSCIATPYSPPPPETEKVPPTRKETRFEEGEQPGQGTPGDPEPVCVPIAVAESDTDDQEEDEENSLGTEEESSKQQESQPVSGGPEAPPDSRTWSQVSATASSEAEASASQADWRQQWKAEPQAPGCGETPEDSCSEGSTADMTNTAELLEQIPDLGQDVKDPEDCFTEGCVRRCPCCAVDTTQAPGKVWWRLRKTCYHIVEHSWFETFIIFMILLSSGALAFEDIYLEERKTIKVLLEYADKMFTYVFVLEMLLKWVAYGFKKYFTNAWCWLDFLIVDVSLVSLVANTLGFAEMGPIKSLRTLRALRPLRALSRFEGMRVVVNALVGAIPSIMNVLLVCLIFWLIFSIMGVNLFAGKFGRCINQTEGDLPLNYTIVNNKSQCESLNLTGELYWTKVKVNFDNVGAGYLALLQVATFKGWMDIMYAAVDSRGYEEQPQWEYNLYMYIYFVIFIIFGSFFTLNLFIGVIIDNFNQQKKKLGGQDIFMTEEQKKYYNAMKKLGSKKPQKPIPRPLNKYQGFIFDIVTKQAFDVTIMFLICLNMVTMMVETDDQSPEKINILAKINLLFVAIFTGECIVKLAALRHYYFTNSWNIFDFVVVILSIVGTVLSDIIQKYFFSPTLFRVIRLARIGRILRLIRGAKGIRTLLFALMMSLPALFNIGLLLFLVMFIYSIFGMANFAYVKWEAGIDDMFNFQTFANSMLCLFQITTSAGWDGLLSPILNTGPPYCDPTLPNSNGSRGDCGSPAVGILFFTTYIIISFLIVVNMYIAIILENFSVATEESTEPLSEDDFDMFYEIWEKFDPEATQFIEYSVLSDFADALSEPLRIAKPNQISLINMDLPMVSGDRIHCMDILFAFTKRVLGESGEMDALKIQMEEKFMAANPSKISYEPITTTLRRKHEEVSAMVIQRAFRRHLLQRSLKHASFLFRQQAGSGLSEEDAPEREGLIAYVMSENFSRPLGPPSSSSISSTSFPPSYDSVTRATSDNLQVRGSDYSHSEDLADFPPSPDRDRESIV
Sodium channel protein type 9 subunit alpha, sequence (Q15858 whole entry): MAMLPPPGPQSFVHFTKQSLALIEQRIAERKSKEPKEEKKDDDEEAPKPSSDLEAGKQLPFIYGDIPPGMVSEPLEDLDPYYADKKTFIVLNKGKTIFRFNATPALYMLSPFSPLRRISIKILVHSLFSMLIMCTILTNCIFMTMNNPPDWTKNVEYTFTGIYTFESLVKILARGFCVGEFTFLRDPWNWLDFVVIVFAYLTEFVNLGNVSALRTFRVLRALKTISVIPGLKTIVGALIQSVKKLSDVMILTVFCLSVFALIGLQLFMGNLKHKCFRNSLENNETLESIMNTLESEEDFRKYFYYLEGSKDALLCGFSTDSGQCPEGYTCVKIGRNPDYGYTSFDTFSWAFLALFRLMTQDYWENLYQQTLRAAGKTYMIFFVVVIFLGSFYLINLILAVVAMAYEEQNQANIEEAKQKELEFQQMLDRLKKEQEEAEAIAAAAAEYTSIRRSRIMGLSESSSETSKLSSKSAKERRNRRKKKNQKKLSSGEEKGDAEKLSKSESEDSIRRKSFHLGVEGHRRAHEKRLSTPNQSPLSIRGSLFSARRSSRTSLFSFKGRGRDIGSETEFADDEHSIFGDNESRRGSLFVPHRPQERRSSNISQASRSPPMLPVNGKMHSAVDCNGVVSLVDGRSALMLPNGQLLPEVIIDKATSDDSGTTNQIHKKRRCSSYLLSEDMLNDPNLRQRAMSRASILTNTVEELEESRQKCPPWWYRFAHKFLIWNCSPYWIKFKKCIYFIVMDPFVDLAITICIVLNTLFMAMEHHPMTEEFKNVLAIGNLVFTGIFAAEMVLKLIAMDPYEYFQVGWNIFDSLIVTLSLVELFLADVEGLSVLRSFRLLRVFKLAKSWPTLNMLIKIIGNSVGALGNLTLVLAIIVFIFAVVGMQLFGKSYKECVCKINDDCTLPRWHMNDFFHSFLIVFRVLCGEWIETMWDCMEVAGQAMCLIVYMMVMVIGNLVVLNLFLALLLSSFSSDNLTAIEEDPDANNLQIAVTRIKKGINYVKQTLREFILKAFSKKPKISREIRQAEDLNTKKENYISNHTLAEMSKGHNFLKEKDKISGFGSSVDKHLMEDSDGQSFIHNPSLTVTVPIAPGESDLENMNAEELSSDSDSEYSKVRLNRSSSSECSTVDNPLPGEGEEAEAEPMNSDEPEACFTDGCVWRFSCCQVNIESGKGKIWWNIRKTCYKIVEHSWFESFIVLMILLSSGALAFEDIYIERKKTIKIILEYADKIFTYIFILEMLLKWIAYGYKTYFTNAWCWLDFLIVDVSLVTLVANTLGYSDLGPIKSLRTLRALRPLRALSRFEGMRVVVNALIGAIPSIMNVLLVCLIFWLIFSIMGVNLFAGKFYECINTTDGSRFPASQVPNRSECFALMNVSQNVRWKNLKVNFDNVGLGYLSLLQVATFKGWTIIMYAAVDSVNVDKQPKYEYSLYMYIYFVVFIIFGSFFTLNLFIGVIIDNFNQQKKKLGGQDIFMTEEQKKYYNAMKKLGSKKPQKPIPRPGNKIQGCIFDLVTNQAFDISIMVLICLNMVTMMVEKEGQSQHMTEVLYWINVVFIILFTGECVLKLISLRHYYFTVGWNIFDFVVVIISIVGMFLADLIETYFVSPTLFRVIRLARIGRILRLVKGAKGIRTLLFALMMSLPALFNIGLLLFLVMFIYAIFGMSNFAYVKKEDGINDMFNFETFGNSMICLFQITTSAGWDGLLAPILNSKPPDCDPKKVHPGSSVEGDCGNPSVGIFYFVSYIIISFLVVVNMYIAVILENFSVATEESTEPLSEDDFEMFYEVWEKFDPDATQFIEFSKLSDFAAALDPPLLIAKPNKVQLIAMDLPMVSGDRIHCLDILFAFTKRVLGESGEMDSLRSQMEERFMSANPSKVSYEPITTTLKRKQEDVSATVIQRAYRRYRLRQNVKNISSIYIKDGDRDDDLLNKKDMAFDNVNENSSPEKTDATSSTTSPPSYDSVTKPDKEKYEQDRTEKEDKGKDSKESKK

`CSCC[C@@H]1NC(=O)[C@H](Cc2ccccc2)NC(=O)CNC(=O)[C@H](CC(C)C)NC(=O)[C@@H](NC(=O)[C@@H](N)CC(=O)O)CSSC[C@@H]2NC(=O)[C@@H]3CSSC[C@@H](C(=O)N[C@@H](CCCCN)C(=O)N[C@@H](Cc4ccc(O)cc4)C(=O)N[C@H](C(=O)N[C@@H](Cc4ccccc4)C(N)=O)C(C)C)NC(=O)[C@H](Cc4c[nH]c5ccccc45)NC(=O)[C@H](CCCCN)NC(=O)[C@H](Cc4cnc[nH]4)NC(=O)[C@H]([C@@H](C)O)NC(=O)[C@H](CCCNC(=N)N)NC(=O)[C@H](CO)NC(=O)[C@H](CSSC[C@H](NC(=O)[C@H](CCCCN)NC(=O)[C@H](CCCNC(=N)N)NC1=O)C(=O)N[C@@H](CCCCN)C(=O)N1CCC[C@H]1C(=O)N[C@@H](CC(=O)O)C(=O)N[C@@H](CC(N)=O)C(=O)N[C@@H](CC(=O)O)C(=O)N[C@@H](CCCCN)C(=O)N3)NC(=O)[C@H](C(C)C)NC(=O)[C@H](CC(C)C)NC(=O)[C@H](CC(N)=O)NC(=O)[C@@H]1CCCN1C(=O)[C@H](CCCNC(=N)N)NC2=O` (H-DCLGFMRKCKPDNDKCCRPNLVCSRTHKWCKYVF-NH2; disulfide 2-17, 9-23, 16-30): the pIC50 in assay [1] was under 5.30; in assay [2], 6.64.
Taken in the same sequence, the figures for `CSCC[C@@H]1NC(=O)[C@H](Cc2ccccc2)NC(=O)CNC(=O)[C@H](CC(C)C)NC(=O)[C@@H](NC(=O)[C@@H](N)CC(=O)O)CSSC[C@@H]2NC(=O)[C@@H]3CSSC[C@@H](C(=O)N[C@@H](CCCCN)C(=O)N[C@@H](Cc4ccc(O)cc4)C(=O)N[C@H](C(=O)N[C@@H](Cc4ccccc4)C(N)=O)C(C)C)NC(=O)[C@H](Cc4c[nH]c5ccccc45)NC(=O)[C@H](CCCCN)NC(=O)[C@H](Cc4cnc[nH]4)NC(=O)[C@H]([C@@H](C)O)NC(=O)[C@H](CCCNC(=N)N)NC(=O)[C@H](CO)NC(=O)[C@H](CSSC[C@H](NC(=O)[C@H](CCCCN)NC(=O)[C@H](CCCNC(=N)N)NC1=O)C(=O)N[C@@H](CC(C)C)C(=O)N1CCC[C@H]1C(=O)N[C@@H](CC(=O)O)C(=O)N[C@@H](CC(N)=O)C(=O)N[C@@H](CC(=O)O)C(=O)N[C@@H](CCCCN)C(=O)N3)NC(=O)[C@H](C(C)C)NC(=O)[C@H](CC(C)C)NC(=O)[C@H](CC(N)=O)NC(=O)[C@@H]1CCCN1C(=O)[C@H](CCCNC(=N)N)NC2=O` (H-DCLGFMRKCLPDNDKCCRPNLVCSRTHKWCKYVF-NH2; disulfide 2-17, 9-23, 16-30) were under 5.30 and 6.85.
Taken in the same sequence, the figures for `CSCC[C@@H]1NC(=O)[C@H](Cc2ccccc2)NC(=O)CNC(=O)[C@H](CC(C)C)NC(=O)[C@@H](NC(=O)[C@@H](N)CC(=O)O)CSSC[C@@H]2NC(=O)[C@@H]3CSSC[C@@H](C(=O)N[C@@H](CCCCN)C(=O)N[C@@H](Cc4ccc(O)cc4)C(=O)N[C@H](C(=O)N[C@@H](Cc4ccccc4)C(N)=O)C(C)C)NC(=O)[C@H](Cc4c[nH]c5ccccc45)NC(=O)[C@H](CCCCN)NC(=O)[C@H](Cc4cnc[nH]4)NC(=O)[C@H]([C@@H](C)O)NC(=O)[C@H](CCCNC(=N)N)NC(=O)[C@H](CO)NC(=O)[C@H](CSSC[C@H](NC(=O)[C@H](CCCCN)NC(=O)[C@H](CCCNC(=N)N)NC1=O)C(=O)N[C@@H](CCCNC(=N)N)C(=O)N1CCC[C@H]1C(=O)N[C@@H](CC(=O)O)C(=O)N[C@@H](CC(N)=O)C(=O)N[C@@H](CC(=O)O)C(=O)N[C@@H](CCCCN)C(=O)N3)NC(=O)[C@H](C(C)C)NC(=O)[C@H](CC(C)C)NC(=O)[C@H](CC(N)=O)NC(=O)[C@@H]1CCCN1C(=O)[C@H](CCCNC(=N)N)NC2=O` (H-DCLGFMRKCRPDNDKCCRPNLVCSRTHKWCKYVF-NH2; disulfide 2-17, 9-23, 16-30) were under 5.30 and 6.77.
In the case of `CC[C@H](C)[C@@H]1NC(=O)[C@@H]2CSSC[C@@H]3NC(=O)[C@H](C(C)C)NC(=O)[C@H](CC(C)C)NC(=O)[C@H](CC(N)=O)NC(=O)[C@@H]4CCCN4C(=O)[C@H](CCCNC(=N)N)NC(=O)[C@H](CSSC[C@H](NC(=O)[C@@H](N)CC(=O)O)C(=O)N[C@@H](CC(C)C)C(=O)NCC(=O)N[C@@H](Cc4ccccc4)C(=O)N[C@@H](CCSC)C(=O)N[C@@H](CCCNC(=N)N)C(=O)N[C@@H](CCCNC(=N)N)C(=O)N2)NC(=O)[C@H](CSSC[C@@H](C(=O)N[C@@H](CCCCN)C(=O)N[C@@H](Cc2ccc(O)cc2)C(=O)N[C@H](C(=O)N[C@@H](Cc2ccccc2)C(N)=O)C(C)C)NC(=O)[C@H](Cc2c[nH]c4ccccc24)NC(=O)[C@H](CCCCN)NC(=O)[C@H](Cc2cnc[nH]2)NC(=O)[C@H]([C@@H](C)O)NC(=O)[C@H](CCCNC(=N)N)NC(=O)[C@H](CO)NC3=O)NC(=O)[C@H](CCCCN)NC(=O)[C@H](CC(=O)O)NC(=O)[C@H](CC(N)=O)NC(=O)[C@H](CC(=O)O)NC(=O)[C@@H]2CCCN2C1=O` (H-DCLGFMRRCIPDNDKCCRPNLVCSRTHKWCKYVF-NH2; disulfide 2-17, 9-23, 16-30), the negative logarithm of the IC50 (pIC50) in assay [1] is under 5.30; in assay [2], 6.89.
In the case of `CC[C@H](C)[C@@H]1NC(=O)[C@@H]2CSSC[C@@H]3NC(=O)[C@H](C(C)C)NC(=O)[C@H](CC(C)C)NC(=O)[C@H](CC(N)=O)NC(=O)[C@@H]4CCCN4C(=O)[C@H](CCCNC(=N)N)NC(=O)[C@H](CSSC[C@H](NC(=O)[C@@H](N)CC(=O)O)C(=O)N[C@@H](CC(C)C)C(=O)NCC(=O)N[C@@H](Cc4ccccc4)C(=O)N[C@@H](CCCNC(=N)N)C(=O)N[C@@H](CCCNC(=N)N)C(=O)N[C@@H](CCCCN)C(=O)N2)NC(=O)[C@H](CSSC[C@@H](C(=O)N[C@@H](CCCCN)C(=O)N[C@@H](Cc2ccc(O)cc2)C(=O)N[C@H](C(=O)N[C@@H](Cc2ccccc2)C(N)=O)C(C)C)NC(=O)[C@H](Cc2c[nH]c4ccccc24)NC(=O)[C@H](CCCCN)NC(=O)[C@H](Cc2cnc[nH]2)NC(=O)[C@H]([C@@H](C)O)NC(=O)[C@H](CCCNC(=N)N)NC(=O)[C@H](CO)NC3=O)NC(=O)[C@H](CCCCN)NC(=O)[C@H](CC(=O)O)NC(=O)[C@H](CC(N)=O)NC(=O)[C@H](CC(=O)O)NC(=O)[C@@H]2CCCN2C1=O` (H-DCLGFRRKCIPDNDKCCRPNLVCSRTHKWCKYVF-NH2; disulfide 2-17, 9-23, 16-30), the pIC50 in assay [1] was under 5.30; in assay [2], under 5.31.
Taken in the same sequence, the figures for `CC[C@H](C)[C@@H]1NC(=O)[C@@H]2CSSC[C@@H]3NC(=O)[C@H](C(C)C)NC(=O)[C@H](CC(C)C)NC(=O)[C@H](CC(N)=O)NC(=O)[C@@H]4CCCN4C(=O)[C@H](CCCNC(=N)N)NC(=O)[C@H](CSSC[C@H](NC(=O)[C@@H](N)CC(=O)O)C(=O)N[C@@H](CC(C)C)C(=O)NCC(=O)N[C@@H](Cc4c[nH]c5ccccc45)C(=O)N[C@@H](CCSC)C(=O)N[C@@H](CCCNC(=N)N)C(=O)N[C@@H](CCCCN)C(=O)N2)NC(=O)[C@H](CSSC[C@@H](C(=O)N[C@@H](CCCCN)C(=O)N[C@@H](Cc2ccc(O)cc2)C(=O)N[C@H](C(=O)N[C@@H](Cc2ccccc2)C(N)=O)C(C)C)NC(=O)[C@H](Cc2c[nH]c4ccccc24)NC(=O)[C@H](CCCCN)NC(=O)[C@H](Cc2cnc[nH]2)NC(=O)[C@H]([C@@H](C)O)NC(=O)[C@H](CCCNC(=N)N)NC(=O)[C@H](CO)NC3=O)NC(=O)[C@H](CCCCN)NC(=O)[C@H](CC(=O)O)NC(=O)[C@H](CC(N)=O)NC(=O)[C@H](CC(=O)O)NC(=O)[C@@H]2CCCN2C1=O` (H-DCLGWMRKCIPDNDKCCRPNLVCSRTHKWCKYVF-NH2; disulfide 2-17, 9-23, 16-30) were under 5.30 and 6.70.
`CC[C@H](C)[C@@H]1NC(=O)[C@@H]2CSSC[C@@H]3NC(=O)[C@H](C(C)C)NC(=O)[C@H](CC(C)C)NC(=O)[C@H](CC(N)=O)NC(=O)[C@@H]4CCCN4C(=O)[C@H](CCCNC(=N)N)NC(=O)[C@H](CSSC[C@H](NC(=O)[C@@H](N)Cc4c[nH]c5ccccc45)C(=O)N[C@@H](CC(C)C)C(=O)NCC(=O)N[C@@H](Cc4ccccc4)C(=O)N[C@@H](CCSC)C(=O)N[C@@H](CCCNC(=N)N)C(=O)N[C@@H](CCCCN)C(=O)N2)NC(=O)[C@H](CSSC[C@@H](C(=O)N[C@@H](CCCCN)C(=O)N[C@@H](Cc2ccc(O)cc2)C(=O)N[C@H](C(=O)N[C@@H](Cc2ccccc2)C(N)=O)C(C)C)NC(=O)[C@H](Cc2c[nH]c4ccccc24)NC(=O)[C@H](CCCCN)NC(=O)[C@H](Cc2cnc[nH]2)NC(=O)[C@H]([C@@H](C)O)NC(=O)[C@H](CCCNC(=N)N)NC(=O)[C@H](CO)NC3=O)NC(=O)[C@H](CCCCN)NC(=O)[C@H](CC(=O)O)NC(=O)[C@H](CC(N)=O)NC(=O)[C@H](CC(=O)O)NC(=O)[C@@H]2CCCN2C1=O` (H-WCLGFMRKCIPDNDKCCRPNLVCSRTHKWCKYVF-NH2; disulfide 2-17, 9-23, 16-30): the values for the pIC50 in assay [1] and in assay [2] were under 5.30 and 7.15, respectively.
The like results for `CC[C@H](C)[C@@H]1NC(=O)[C@@H]2CSSC[C@@H]3NC(=O)[C@H](C(C)C)NC(=O)[C@H](CC(C)C)NC(=O)[C@H](CC(N)=O)NC(=O)[C@@H]4CCCN4C(=O)[C@H](CCCNC(=N)N)NC(=O)[C@H](CSSC[C@H](NC(=O)[C@@H](N)Cc4cccc5ccccc45)C(=O)N[C@@H](CC(C)C)C(=O)NCC(=O)N[C@@H](Cc4ccccc4)C(=O)N[C@@H](CCSC)C(=O)N[C@@H](CCCNC(=N)N)C(=O)N[C@@H](CCCCN)C(=O)N2)NC(=O)[C@H](CSSC[C@@H](C(=O)N[C@@H](CCCCN)C(=O)N[C@@H](Cc2ccc(O)cc2)C(=O)N[C@H](C(=O)N[C@@H](Cc2ccccc2)C(N)=O)C(C)C)NC(=O)[C@H](Cc2c[nH]c4ccccc24)NC(=O)[C@H](CCCCN)NC(=O)[C@H](Cc2c[nH]cn2)NC(=O)[C@H]([C@@H](C)O)NC(=O)[C@H](CCCNC(=N)N)NC(=O)[C@H](CO)NC3=O)NC(=O)[C@H](CCCCN)NC(=O)[C@H](CC(=O)O)NC(=O)[C@H](CC(N)=O)NC(=O)[C@H](CC(=O)O)NC(=O)[C@@H]2CCCN2C1=O` (H-[1Nal]CLGFMRKCIPDNDKCCRPNLVCSRTHKWCKYVF-NH2; disulfide 2-17, 9-23, 16-30) were, in that order, under 5.30 and 7.00.
